Source: article PMC9291822 (British Journal of Clinical Pharmacology, 2021)
Like-named read-outs stand apart in the source and are kept apart here.

How the values were obtained:
[1] = format: in vivo, human; conditions: for AUCinf of metabolite, GM / AUCinf of metabolite, mean (SD) / AUClast of metabolite, GM / AUClast of metabolite, mean (SD) / Cmax of metabolite, GM / Cmax of metabolite, mean (SD) / Metabolite ratio of AUCinf, GM / Metabolite ratio of AUCinf, mean (SD) / Metabolite ratio of AUClast, GM / Metabolite ratio of AUClast, mean (SD) / Tmax of metabolite, median (range) / t½ of metabolite, GM / t½ of metabolite, mean (SD): after capmatinib single oral dose 200 mg
Summary of the method: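 Adults aged 18–75 with hepatic impairment (Child–Pugh A/B/C, also reclassified by NCI Organ Dysfunction Working Group criteria) or normal function, matched on age, weight and sex. Overnight fast (≥10 h), single oral 200 mg (2 × 100 mg tablets), fasting ≥4 h post-dose. Plasma sampled predose to 72 h; parent and metabolite measured by validated LC-MS/MS (LLOQ ~1.00 ng/mL). Noncompartmental analysis; GM ratios vs normal with 90% CIs.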

[2] = multiple dosing of capmatinib; cited from earlier work
[3] = mild (n = 6), listed as M16 (CMN288)
[4] = moderate (n = 8), listed as M16 (CMN288)
[5] = normal (n = 9), listed as M16 (CMN288)
[6] = severe (n = 6), listed as M16 (CMN288)

CNC(=O)c1ccc(-c2nn3c(Cc4ccc5ncccc5c4)cnc3[nH]c2=O)cc1F [CMN288]
AUCinf of metabolite, GM ([1]; mild (n = 6)): 2190 ng·h/mL
AUCinf of metabolite, mean (SD) ([1]; mild (n = 6)): 2300 (691) ng × h/mL
AUClast of metabolite, GM ([1]; mild (n = 6)): 2150 ng·h/mL
AUClast of metabolite, mean (SD) ([1]; mild (n = 6)): 2250 (677) ng × h/mL
Cmax of metabolite, GM ([1]; mild (n = 6)): 423 ng/mL
Cmax of metabolite, mean (SD) ([1]; mild (n = 6)): 492 (272) ng/mL
Metabolite ratio of AUCinf, GM ([1]; mild (n = 6)): 0.440 (23.8) fold
Metabolite ratio of AUCinf, mean (SD) ([1]; mild (n = 6)): 0.450 (0.0988) fold
Metabolite ratio of AUClast, GM ([1]; mild (n = 6)): 0.437 (24.1) fold
Metabolite ratio of AUClast, mean (SD) ([1]; mild (n = 6)): 0.447 (0.100) fold
Tmax of metabolite, median (range) ([1]; mild (n = 6)): 1.00 (1.00–2.00) h
t½ of metabolite, GM ([1]; mild (n = 6)): 6.84 h
t½ of metabolite, mean (SD) ([1]; mild (n = 6)): 7.86 (5.49) h
Metabolite ratio of AUCinf, GM [1, 3]: 0.440 fold
Metabolite ratio of AUClast, GM [1, 3]: 0.437 fold
AUCinf of metabolite, GM ([1]; moderate (n = 8)): 3400 ng·h/mL
AUCinf of metabolite, mean (SD) ([1]; moderate (n = 8)): 3850 (2490) ng × h/mL
AUClast of metabolite, GM ([1]; moderate (n = 8)): 3370 ng·h/mL
AUClast of metabolite, mean (SD) ([1]; moderate (n = 8)): 3830 (2490) ng × h/mL
Cmax of metabolite, GM ([1]; moderate (n = 8)): 587 ng/mL
Cmax of metabolite, mean (SD) ([1]; moderate (n = 8)): 738 (645) ng/mL
Metabolite ratio of AUCinf, GM ([1]; moderate (n = 8)): 0.573 (67.7) fold
Metabolite ratio of AUCinf, mean (SD) ([1]; moderate (n = 8)): 0.680 (0.443) fold
Metabolite ratio of AUClast, GM ([1]; moderate (n = 8)): 0.573 (68.0) fold
Metabolite ratio of AUClast, mean (SD) ([1]; moderate (n = 8)): 0.680 (0.445) fold
Tmax of metabolite, median (range) ([1]; moderate (n = 8)): 1.00 (1.00–3.00) h
t½ of metabolite, GM ([1]; moderate (n = 8)): 6.42 h
t½ of metabolite, mean (SD) ([1]; moderate (n = 8)): 7.32 (5.16) h
Metabolite ratio of AUCinf, GM [1, 4]: 0.573 fold
Metabolite ratio of AUClast, GM [1, 4]: 0.573 fold
AUCinf of metabolite, GM ([1]; normal (n = 9)): 4560 ng·h/mL
AUCinf of metabolite, mean (SD) ([1]; normal (n = 9)): 4820 (1880) ng × h/mL
AUClast of metabolite, GM ([1]; normal (n = 9)): 4520 ng·h/mL
AUClast of metabolite, mean (SD) ([1]; normal (n = 9)): 4780 (1880) ng × h/mL
Cmax of metabolite, GM ([1]; normal (n = 9)): 1010 ng/mL
Cmax of metabolite, mean (SD) ([1]; normal (n = 9)): 1050 (328) ng/mL
Metabolite ratio of AUCinf, GM ([1]; normal (n = 9)): 0.704 (24.1) fold
Metabolite ratio of AUCinf, mean (SD) ([1]; normal (n = 9)): 0.722 (0.181) fold
Metabolite ratio of AUClast, GM ([1]; normal (n = 9)): 0.702 (24.0) fold
Metabolite ratio of AUClast, mean (SD) ([1]; normal (n = 9)): 0.720 (0.180) fold
Tmax of metabolite, median (range) ([1]; normal (n = 9)): 1.50 (1.00–2.00) h
t½ of metabolite, GM ([1]; normal (n = 9)): 9.96 h
t½ of metabolite, mean (SD) ([1]; normal (n = 9)): 11.4 (6.92) h
Metabolite ratio of AUCinf, GM [1, 5]: 0.704 fold
Metabolite ratio of AUClast, GM [1, 5]: 0.702 fold
AUCinf of metabolite, GM ([1]; severe (n = 6)): 2130 ng·h/mL
AUCinf of metabolite, mean (SD) ([1]; severe (n = 6)): 2350 (1200) ng × h/mL
AUClast of metabolite, GM ([1]; severe (n = 6)): 2110 ng·h/mL
AUClast of metabolite, mean (SD) ([1]; severe (n = 6)): 2330 (1210) ng × h/mL
Cmax of metabolite, GM ([1]; severe (n = 6)): 262 ng/mL
Cmax of metabolite, mean (SD) ([1]; severe (n = 6)): 287 (130) ng/mL
Metabolite ratio of AUCinf, GM ([1]; severe (n = 6)): 0.266 (32.2) fold
Metabolite ratio of AUCinf, mean (SD) ([1]; severe (n = 6)): 0.276 (0.0802) fold
Metabolite ratio of AUClast, GM ([1]; severe (n = 6)): 0.264 (32.2) fold
Metabolite ratio of AUClast, mean (SD) ([1]; severe (n = 6)): 0.274 (0.0795) fold
Tmax of metabolite, median (range) ([1]; severe (n = 6)): 3.00 (1.50–6.00) h
t½ of metabolite, GM ([1]; severe (n = 6)): 5.87 h
t½ of metabolite, mean (SD) ([1]; severe (n = 6)): 5.93 (0.907) h
Metabolite ratio of AUCinf, GM [1, 6]: 0.266 fold
Metabolite ratio of AUClast, GM [1, 6]: 0.264 fold
decrease in metabolite GM AUCinf vs. normal group ([1]; mild group): 52.0%
decrease in metabolite GM AUClast vs. normal group ([1]; mild group): 52.4%
decrease in metabolite GM Cmax vs. normal group ([1]; mild group): 58.1%
decrease in metabolite GM t1/2 vs. normal group ([1]; mild group): 31.3%
decrease in metabolite GM AUCinf vs. normal group ([1]; moderate group): 25.4%
decrease in metabolite GM AUClast vs. normal group ([1]; moderate group): 25.4%
decrease in metabolite GM Cmax vs. normal group ([1]; moderate group): 41.9%
decrease in metabolite GM t1/2 vs. normal group ([1]; moderate group): 35.5%
decrease in metabolite GM AUCinf vs. normal group ([1]; severe group): 53.3%
decrease in metabolite GM AUClast vs. normal group ([1]; severe group): 53.3%
decrease in metabolite GM Cmax vs. normal group ([1]; severe group): 74.1%
decrease in metabolite GM t1/2 vs. normal group ([1]; severe group): 41.1%
decrease in metabolite GM AUCinf and AUClast vs. normal hepatic function ([1]; the 3 hepatic impairment groups): 25–53%
accumulation of metabolite after multiple dosing [2]: does not accumulate
